This is an account of results in ChEMBL document CHEMBL1154547, “Salicylanilide esters of N-protected amino acids as novel antimicrobial agents” (Bioorg Med Chem Lett, 2009).

In brackets after ≈: the same amount, converted by molar mass. Some results are limits rather than exact numbers.

The test system of data set [1] is Mycobacterium tuberculosis. The data set can be described thus: Antitubercular activity against Mycobacterium tuberculosis H37Rv by microplate alamar blue assay. In kind it is functional.
Data set [2] concerns Trichosporon beigelii. Kind of data set: Antifungal activity against Trichosporon beigelii 1188 after 24 hrs by broth microdilution method. In kind it is functional. Summed up: (§1)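 In vitro antifungal screening against eight strains. Compounds tested at concentrations in the range 62.5–1.95 µmol/L.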
A general note: In broth dilution the organism is exposed to a series of concentrations in liquid medium.

For data set [3], the system named is Nakaseomyces glabratus. The data set can be described thus: Antifungal activity against Candida glabrata 20/I after 48 hrs by broth microdilution method. In kind it is functional. The gist of the method: as §1
A short description of data set [4]: Lipophilicity, log K of the compound. In kind it is physicochemical. The gist of the method: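 Mobile phase used methanol as organic modifier. The capacity factor k was measured and log k calculated from it. Chiral compounds were measured several times.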
For data set [5], the system named is Lichtheimia corymbifera. The data set can be described thus: Antifungal activity against Absidia corymbifera 272 after 24 hrs by broth microdilution method. In kind it is functional. The gist of the method: as §1
Data set [6] concerns Aspergillus fumigatus. The data set can be described thus: Antifungal activity against Aspergillus fumigatus 231 after 48 hrs by broth microdilution method. In kind it is functional. Summed up: as §1
Data set [7] relates to Lichtheimia corymbifera. The data set can be described thus: Antifungal activity against Absidia corymbifera 272 after 48 hrs by broth microdilution method. In kind it is functional. The gist of the method:
as §1

For data set [8], the system named is Candida tropicalis. Kind of data set: Antifungal activity against Candida tropicalis ATCC 156 after 24 hrs by broth microdilution method. The note with it: ATCC 156, 24 h. In kind it is functional. The gist of the method:
as §1

For data set [9], the system named is Candida albicans. The data set can be described thus: Antifungal activity against Candida albicans ATCC 44859 after 48 hrs by broth microdilution method. In kind it is functional. The conditions noted are these: ATCC 44859, 48 h. Summed up:
as §1

Data set [10] concerns Nakaseomyces glabratus. Kind of data set: Antifungal activity against Candida glabrata 20/I after 24 hrs by broth microdilution method. In kind it is functional. Summed up:
as §1

In data set [11] the test system is Trichosporon beigelii. The data set can be described thus: Antifungal activity against Trichosporon beigelii 1188 after 48 hrs by broth microdilution method. In kind it is functional. Summed up: as §1
Data set [12] concerns Pichia kudriavzevii. The data set can be described thus: Antifungal activity against Candida krusei E28 after 24 hrs by broth microdilution method. In kind it is functional. The gist of the method:
as §1

Data set [13] has as its system Trichophyton mentagrophytes. The data set can be described thus: Antifungal activity against Trichophyton mentagrophytes 445 after 48 hrs by broth microdilution method. In kind it is functional. The gist of the method: as §1
The subject of data set [14] is Candida tropicalis. Kind of data set: Antifungal activity against Candida tropicalis ATCC 156 after 48 hrs by broth microdilution method. In kind it is functional. The note with it: ATCC 156, 48 h. Summed up:
as §1

Data set [15] concerns Trichophyton mentagrophytes. The data set can be described thus: Antifungal activity against Trichophyton mentagrophytes 445 after 24 hrs by broth microdilution method. In kind it is functional. The gist of the method:
as §1

Data set [16] concerns Candida albicans. Kind of data set: Antifungal activity against Candida albicans ATCC 44859 after 24 hrs by broth microdilution method. In kind it is functional. The conditions noted are these: ATCC 44859, 24 h. Summed up:
as §1

In data set [17] the test system is Pichia kudriavzevii. The data set can be described thus: Antifungal activity against Candida krusei E28 after 48 hrs by broth microdilution method. In kind it is functional. Summed up:
as §1

The test system of data set [18] is Mycobacterium tuberculosis. Kind of data set: Antitubercular activity against Mycobacterium tuberculosis H37Rv at 6.25 ug/ml by microplate alamar blue assay. In kind it is functional. Summed up: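 Primary single-concentration screen at the TAACF against M. tuberculosis H37Rv (ATCC 27294) in BACTEC 12B medium, read by Microplate Alamar Blue Assay. Each compound was tested at 6.25 per mL, or at the molar equivalent of the highest-molecular-weight compound in its congener series.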
(In general: The colour change of resazurin is a common sign of viable cells or microbes.)

The subject of data set [19] is Aspergillus fumigatus. The data set can be described thus: Antifungal activity against Aspergillus fumigatus 231 after 24 hrs by broth microdilution method. In kind it is functional. Summed up: as §1

For the compound `O=C(CNC(=O)OCc1ccccc1)Oc1ccc(Cl)cc1C(=O)Nc1ccc(C(F)(F)F)cc1`, in data set [1], the MIC was over 6.25 µg/mL. Also, the IC80 is 31.2 µg/mL (≈ 61.7 µM) in the data set on Trichosporon beigelii [2]; over 125 µg/mL in the data set on Nakaseomyces glabratus [3]; 31.2 µg/mL (≈ 61.7 µM) with Lichtheimia corymbifera [5]; over 125 µg/mL in the data set on Aspergillus fumigatus [6]; 31.2 µg/mL (≈ 61.7 µM) in the data set with Lichtheimia corymbifera [7]; 125 µg/mL (≈ 247 µM) in the data set with Candida tropicalis [8]. In addition, the IC80 with Candida albicans [9] was 62.5 µg/mL (≈ 123 µM); in the data set on Nakaseomyces glabratus [10], 31.2 µg/mL (≈ 61.7 µM); with Trichosporon beigelii [11], 31.2 µg/mL (≈ 61.7 µM); in the data set with Pichia kudriavzevii [12], 31.2 µg/mL (≈ 61.7 µM); in [13], 15.6 µg/mL (≈ 30.8 µM); in the data set with Candida tropicalis [14], over 125 µg/mL. Moreover, the IC80 in data set [15] is 15.6 µg/mL (≈ 30.8 µM); with Candida albicans [16] it was 62.5 µg/mL (≈ 123 µM); in the data set with Pichia kudriavzevii [17], 31.2 µg/mL (≈ 61.7 µM); in the data set on Aspergillus fumigatus [19], 125 µg/mL (≈ 247 µM). For the same compound, in data set [4], the “log K” value is reported as 0.7292. In data set [18], the inhibition at 6.25 µg/mL was found to be 89%.
On to `NNC(=O)c1ccncc1` [ISONIAZID], for which, in data set [1], it took 0.025 µg/mL (≈ 0.182 µM) to inhibit growth (MIC).
The compound `CC(C)[C@@H](NC(=O)OCc1ccccc1)C(=O)Oc1ccc(Cl)cc1C(=O)Nc1ccc(Cl)cc1` returned an MIC in data set [1] of over 6.25 µg/mL. In addition, the IC80 in the data set on Trichosporon beigelii [2], in the data set on Nakaseomyces glabratus [3], in the data set on Lichtheimia corymbifera [5], in the data set on Aspergillus fumigatus [6], in the data set on Lichtheimia corymbifera [7] and in the data set with Candida tropicalis [8] was over 62.5 µg/mL in each case. Also, the IC80 was over 62.5 µg/mL in the data set with Candida albicans [9]; over 62.5 µg/mL with Nakaseomyces glabratus [10]; over 62.5 µg/mL in the data set on Trichosporon beigelii [11]; 31.2 µg/mL (≈ 60.6 µM) with Pichia kudriavzevii [12]; 15.6 µg/mL (≈ 30.3 µM) in data set [13]; over 62.5 µg/mL in the data set with Candida tropicalis [14]. Further, the IC80 in data set [15] was 15.6 µg/mL (≈ 30.3 µM); in the data set with Candida albicans [16], over 62.5 µg/mL; in the data set with Pichia kudriavzevii [17], 31.2 µg/mL (≈ 60.6 µM); in the data set on Aspergillus fumigatus [19] it was over 62.5 µg/mL. In [4], the “log K” value worked out at 0.9417. In data set [18], this compound registered an inhibition at 6.25 µg/mL of 77%.
On to `O=C(CNC(=O)OCc1ccccc1)Oc1ccc(Cl)cc1C(=O)Nc1cccc(Cl)c1`, for which the MIC in data set [1] was over 6.25 µg/mL. The IC80 with Trichosporon beigelii [2] is over 62.5 µg/mL; in the data set with Nakaseomyces glabratus [3], over 62.5 µg/mL; in the data set on Lichtheimia corymbifera [5] it was 62.5 µg/mL (≈ 132 µM); in the data set with Aspergillus fumigatus [6] it was over 62.5 µg/mL; in the data set with Lichtheimia corymbifera [7], 62.5 µg/mL (≈ 132 µM); in the data set on Candida tropicalis [8], over 62.5 µg/mL. Moreover, the IC80 in the data set with Candida albicans [9] is over 62.5 µg/mL; in the data set with Nakaseomyces glabratus [10] it was 62.5 µg/mL (≈ 132 µM); with Trichosporon beigelii [11], over 62.5 µg/mL; with Pichia kudriavzevii [12], 62.5 µg/mL (≈ 132 µM); in [13] it was 31.2 µg/mL (≈ 66 µM); in the data set on Candida tropicalis [14], over 62.5 µg/mL. The IC80 is 31.2 µg/mL (≈ 66 µM) in data set [15], over 62.5 µg/mL with Candida albicans [16], 62.5 µg/mL (≈ 132 µM) with Pichia kudriavzevii [17] and over 62.5 µg/mL in the data set with Aspergillus fumigatus [19]. Also, the “log K” value in [4] was 0.6119. The same compound showed an inhibition at 6.25 µg/mL in [18] of 7%.
`C[C@@H](NC(=O)OCc1ccccc1)C(=O)Oc1ccc(Cl)cc1C(=O)Nc1cccc(Cl)c1` came in with an MIC in data set [1] of over 6.25 µg/mL. In addition, the IC80 in the data set with Trichosporon beigelii [2] was over 62.5 µg/mL; in the data set on Nakaseomyces glabratus [3], 62.5 µg/mL (≈ 128 µM); with Lichtheimia corymbifera [5], 31.2 µg/mL (≈ 64.1 µM); in the data set with Aspergillus fumigatus [6] it was over 62.5 µg/mL; in the data set with Lichtheimia corymbifera [7], 31.2 µg/mL (≈ 64.1 µM); in the data set on Candida tropicalis [8], 62.5 µg/mL (≈ 128 µM). Also, the IC80 with Candida albicans [9] was over 62.5 µg/mL; in the data set on Nakaseomyces glabratus [10], 62.5 µg/mL (≈ 128 µM); in the data set with Trichosporon beigelii [11] it was over 62.5 µg/mL; with Pichia kudriavzevii [12], 31.2 µg/mL (≈ 64.1 µM); in data set [13], 7.81 µg/mL (≈ 16 µM); in the data set with Candida tropicalis [14] it was over 62.5 µg/mL. Also, the IC80 in [15] is 7.81 µg/mL (≈ 16 µM); in the data set on Candida albicans [16], 62.5 µg/mL (≈ 128 µM); in the data set on Pichia kudriavzevii [17], 31.2 µg/mL (≈ 64.1 µM); in the data set on Aspergillus fumigatus [19], over 62.5 µg/mL. The “log K” value in data set [4] is recorded as 0.699. Moreover, in data set [18], 6.25 µg/mL produced 36% inhibition.
Regarding `OC(Cn1cncn1)(Cn1cncn1)c1ccc(F)cc1F` [FLUCONAZOLE], the IC80 with Trichosporon beigelii [2] was 0.24 µg/mL (≈ 0.784 µM); with Nakaseomyces glabratus [3], 3.91 µg/mL (≈ 12.8 µM); in the data set with Lichtheimia corymbifera [5] it was over 125 µg/mL; in the data set on Aspergillus fumigatus [6], over 125 µg/mL; with Lichtheimia corymbifera [7], over 125 µg/mL; in the data set on Candida tropicalis [8], 0.12 µg/mL (≈ 0.392 µM). The IC80 in the data set with Candida albicans [9] is 0.12 µg/mL (≈ 0.392 µM); with Nakaseomyces glabratus [10] it was 0.98 µg/mL (≈ 3.2 µM); in the data set on Trichosporon beigelii [11] it was 0.48 µg/mL (≈ 1.57 µM); in the data set on Pichia kudriavzevii [12] it was 3.91 µg/mL (≈ 12.8 µM); in [13], 3.91 µg/mL (≈ 12.8 µM); with Candida tropicalis [14], over 125 µg/mL. Moreover, the IC80 in [15] is 1.95 µg/mL (≈ 6.37 µM); in the data set with Candida albicans [16], 0.06 µg/mL (≈ 0.196 µM); in the data set on Pichia kudriavzevii [17], 15.6 µg/mL (≈ 51 µM); with Aspergillus fumigatus [19] it was over 125 µg/mL.

By MIC is commonly meant the lowest concentration that inhibits growth of the organism. A higher MIC goes with a less susceptible organism. The IC80 is the point of the concentration-response curve where the effect stands at 80%. A high value points to weaker potency. In general, inhibition refers to the change of the read-out against control, counted positive when it falls. Higher therefore signals strong suppression.
